Data set [1] concerns Macrophage. In words: Antiinflammatory activity in human macrophages assessed as increase in arginase-1 level at 10 nM incubated for 7 days by flow cytometry analysis. In kind it is functional, cell-based. As to conditions: time 7.0 day. The gist of the method:
(§1)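 PBMCs from healthy donors (dextran RBC sedimentation, Histopaque-1077) seeded in low-adhesion plates, 800,000 cells/well. Differentiated to macrophages over 7 days in RPMI-1640 with 10% human serum and 20 ng/mL GM-CSF, with 10 nM test agent or 0.05% ethanol vehicle. Lifted with 5 mM EDTA, Fc-blocked with gamma globulins, surface-stained, then fixed/permeabilized for Arg1. Median fluorescence intensities analyzed by PLS-DA and VIP scores.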
On the technique in general: Flow cytometry measures light scatter and fluorescence of single cells or particles in a stream.

The subject of data set [2] is Macrophage. Briefly: Induction of phagocytosis in human macrophages assessed as clearance of pHrodo red-conjugated zymosan A particles at 0.001 to 10 nM measured after 2 hrs by hoechst 33342 staining based high content imaging analysis. In kind it is functional, cell-based. The settings on record: dose 0.001-10 nM. Put shortly:
(§2)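 Macrophages from donor PBMCs (7 days, RPMI-1640, 10% human serum, 20 ng/mL GM-CSF), 50,000 cells/well, adhered overnight, Hoechst-stained. Pretreated 15 min at 37 °C in RPMI-1640 with 0.001–10 nM or 0.05% ethanol vehicle. Opsonized pHrodo particles added (S. aureus or E. coli 5 μg/well, zymosan 2.5 μg/well). Phagocytosis imaged over 2 h. Mean ± SEM, N = 6 donors.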

The test system of data set [3] is Neutrophil. Briefly: Induction of phagocytosis in human neutrophils assessed as clearance of pHrodo green conjugated Staphylococcus aureus at 0.001 to 10 nM measured after 2 hrs by hoechst 33342 staining based high content imaging analysis. It counts as functional, cell-based. As to conditions: dose 0.001-10 nM. Put shortly:
(§3)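 Blood neutrophils from healthy donors, Hoechst 33342-stained, in X-VIVO15 with 2 mM L-glutamine and 1% pen/strep, 250,000 cells/well, adhered 30 min at 37 °C. Pretreated 15 min at 37 °C with 0.001–10 nM or 0.05% ethanol vehicle. Then given IgG-opsonized pHrodo particles (S. aureus 5 μg/well, E. coli 5 μg/well, zymosan 2.5 μg/well). Signal rise imaged over 2 h. Mean ± SEM, N = 6 donors.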

The subject of data set [4] is Macrophage. In words: Antiinflammatory activity in human macrophages assessed as decrease in CD80 level at 10 nM incubated for 7 days by flow cytometry analysis. It counts as functional, cell-based. The settings on record: time 7.0 day. The gist of the method: as §1
Data set [5] deals with Macrophage. Briefly: Antiinflammatory activity in human macrophages assessed as increase in MerTK level at 10 nM incubated for 7 days by flow cytometry analysis. It counts as functional, cell-based. The settings on record: time 7.0 day. Put shortly:
as §1

A short description of data set [6]: Retention time of the compound in human serum by RP-LC-MS/MS. It counts as ADME, cell-free. The gist of the method:
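Pooled human serum (0.5 mL) mixed with 2 volumes cold MeOH containing d5-Maresin 1, held at −20 °C ≥45 min, then centrifuged. Automated C18 SPE at pH 3.5. Analyzed on a C18 Poroshell column at 0.5 mL/min with a MeOH/H2O/acetic acid gradient. MRM transition 361 > 199.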

Data set [7] has as its system Macrophage. Briefly: Antiinflammatory activity in human macrophages assessed as increase in CD163 at 10 nM incubated for 7 days by flow cytometry analysis. In kind it is functional, cell-based. As to conditions: time 7.0 day. The gist of the method: as §1
The subject of data set [8] is Neutrophil. In words: Induction of phagocytosis in human Neutrophil assessed as clearance of pHrodo red-conjugated Escherichia coli at 0.001 to 10 nM measured after 2 hrs by hoechst 33342 high content imaging analysis. As to conditions: dose 0.001-10 nM. It counts as functional, cell-based. The gist of the method:
as §3

In data set [9] the test system is Macrophage. In words: Antiinflammatory activity in human macrophages assessed as decrease in CD142 level at 10 nM incubated for 7 days by flow cytometry analysis. As to conditions: time 7.0 day. It counts as functional, cell-based. The gist of the method:
as §1

Data set [10] has as its system Macrophage. In words: Induction of phagocytosis in human macrophages assessed as clearance of pHrodo green conjugated Staphylococcus aureus at 0.001 to 10 nM measured after 2 hrs by hoechst 33342 staining based high content imaging analysis. It counts as functional, cell-based. As to conditions: dose 0.001-10 nM. The gist of the method: as §2
Data set [11] concerns Macrophage. In words: Induction of phagocytosis in human macrophages assessed as clearance of pHrodo red-conjugated Escherichia coli at 0.001 to 10 nM measured after 2 hrs by hoechst 33342 staining based high content imaging analysis. It counts as functional, cell-based. As to conditions: dose 0.001-10 nM. Put shortly: as §2
The subject of data set [12] is Neutrophil. Briefly: Induction of phagocytosis in human neutrophils assessed as clearance of pHrodo red-conjugated zymosan A particles at 0.001 to 10 nM measured after 2 hrs by hoechst 33342 staining based high content imaging analysis. In kind it is functional, cell-based. The settings on record: dose 0.001-10 nM. The gist of the method: as §3

Calls of active or inactive are those of the source. No cut-off for these calls is given here.

As for `CC/C=C\C[C@H](O)/C=C/C=C\C/C=C\C=C\[C@@H](O)CCCCCC(=O)O`, the result in the data set with Macrophage [1], with Macrophage [2], in the data set on Neutrophil [3], with Macrophage [4], in the data set on Macrophage [5] and with Macrophage [7] was Active. In addition, the result in the data set on Neutrophil [8], in the data set on Macrophage [9], in the data set with Macrophage [10], in the data set on Macrophage [11] and in the data set with Neutrophil [12] was Active. In data set [6], this molecule showed a Retention_time of 13.5 min.
